The values that follow come from ChEMBL document CHEMBL1129458, “Indole inhibitors of human nonpancreatic secretory phospholipase A2. 3. Indole-3-glyoxamides” (J Med Chem, 1996).

Some results are limits rather than exact numbers.

The species entered for experiment [1] is Cavia porcellus. In words: Inhibition of Phospholipase A2 induced contraction of GP lung tissue. The format is functional. Put shortly:
(§1)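 Guinea pig lung pleural strips were contracted with either hnps-PLA2 or arachidonic acid, the latter serving as the control challenge for selectivity. Antagonism is given as KB.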

The species entered for experiment [2] is Cavia porcellus. In words: Inhibition Arachidonic acid(AA) induced contraction of GP lung tissue. The format is functional. Put shortly: as §1
The target of experiment [3] is T1, Phospholipase A2, major isoenzyme (Sus scrofa, UniProt P00592). In words: Compound was tested for inhibition of porcine secretory pancreatic PLA2.
Experiment [4] addresses T2, Phospholipase A2 (Homo sapiens, UniProt P04054). In words: Compound was tested for inhibition of human secretory pancreatic Phospholipase A2.
Experiment [5] can be described thus: Mole fraction of the IC50 concentration of compound divided by the total lipid concentration (1230 uM) in a chromogenic assay. The format is functional.
Experiment [6] is described as follows: Mole fraction is the IC50 concentration divided by the total lipid concentration (4000 uM) in DOC/PC assay. The format is functional. The method in brief:
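The value is a mole fraction: the DOC/PC assay IC50 (3 nM hnps-PLA2; 3 mM DOC/1 mM [14C]PC micelles; 1 h at 40 °C; released [14C]oleic acid counted) divided by the total lipid concentration of 4000 µM.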

For experiment [7], the target named is T3, Phospholipase A2, membrane associated (Homo sapiens, UniProt P14555).
T3 sequence (P14555 whole entry): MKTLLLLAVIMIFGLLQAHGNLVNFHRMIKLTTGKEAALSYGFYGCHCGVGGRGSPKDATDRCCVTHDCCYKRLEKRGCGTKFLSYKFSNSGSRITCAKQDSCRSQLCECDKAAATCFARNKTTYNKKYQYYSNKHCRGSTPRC
In words: Compound was evaluated to inhibit human nonpancreatic secretory Phospholipase A2 through chromogenic assay. Type of experiment: functional. The method in brief:
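Chromogenic hnps-PLA₂ hydrolysis assay with 16 nM enzyme and 1.23 mM (1230 µM) total lipid substrate. IC₅₀ was determined, and the mole-fraction value is the IC₅₀ divided by the total lipid concentration.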

Experiment [8] addresses T2, Phospholipase A2. The experiment in a line: Compound was evaluated to inhibit human secretory pancreatic Phospholipase A2.
Experiment [9] deals with T3, Phospholipase A2, membrane associated. In words: Inhibition of human nonpancreatic secretory Phospholipase A2 through chromogenic assay.
The target is the same in experiment [10]. In words: Inhibition of human nonpancreatic secretory Phospholipase A2 through DOC/PC assay. The method in brief: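 hnps-PLA2 (10 ng per tube; 3 nM) was preincubated with test compound in DMSO in pH 8 Tris buffer with 0.2 M NaCl, 2 mM CaCl2 and fatty-acid-free BSA. The substrate was sonicated mixed micelles (final 3 mM deoxycholate/1 mM PC) with [14C]-palmitoyl-oleoyl-PC. Reactions ran 1 h at 40 °C and were stopped with Dole reagent. Released [14C]oleic acid was extracted with heptane/silica and counted. IC50 was calculated against diluent controls.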

Experiment [11] deals with T1, Phospholipase A2, major isoenzyme. The experiment in a line: Compound was tested for inhibition of porcine secretory pancreatic Phospholipase A2.
For experiment [12] the target is unchanged. In words: Compound was tested for inhibition of porcine secreted pancreatic PLA2.
The target of experiment [13] is T2, Phospholipase A2. In words: Compound was tested for inhibition of human secretory pancreatic PLA2.
The target of experiment [14] is T2, Phospholipase A2. In words: Compound was tested for inhibition of human secreted pancreatic PLA2.

T1 sequence (P00592 whole entry): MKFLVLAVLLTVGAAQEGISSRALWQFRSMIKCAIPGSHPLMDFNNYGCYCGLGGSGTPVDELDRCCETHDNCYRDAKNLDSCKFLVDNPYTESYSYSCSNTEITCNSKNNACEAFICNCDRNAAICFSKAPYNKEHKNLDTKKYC
T2 sequence (P04054 whole entry): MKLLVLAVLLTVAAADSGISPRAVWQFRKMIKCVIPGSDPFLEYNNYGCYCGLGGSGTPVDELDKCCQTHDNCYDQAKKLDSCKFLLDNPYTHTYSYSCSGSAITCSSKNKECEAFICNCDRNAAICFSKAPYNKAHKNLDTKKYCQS

The IC50 is the point on the concentration scale where inhibition reaches its midpoint. A lower IC50 goes with greater potency. `CCc1c(C(=O)C(N)=O)c2c(OCC(=O)O)cccc2n1Cc1ccccc1` [VARESPLADIB]: in [1], the KB turned out to be 0.083 µM. This compound also registered an ED50 in [2] of over 30000 nM. Also, the IC50 was 48 nM in [3] and 228 nM in experiment [4]. Also, the Mole fraction in [5] amounted to 7.3e-06; in [6], 1.8e-06.
In [1], `CCc1c(C(=O)C(N)=O)c2c(OCC(=O)O)cccc2n1S(=O)(=O)c1ccccc1` yielded a KB of 0.316 µM. Also, the IC50 in experiment [7] amounted to 28 nM. For the same compound, in experiment [5], the Mole fraction turned out to be 2.3e-05.
On to `Cc1c(C(=O)C(N)=O)c2c(/C=C/C(=O)O)cccc2n1Cc1ccccc1`, for which the IC50 in experiment [8] is over 100000 nM; in [9], 46000 nM. For the same compound, the Mole fraction in experiment [5] was 0.036.
`Cc1c(C(=O)C(N)=O)c2c(CCC(=O)O)cccc2n1Cc1ccccc1` gave a KB in [1] of 0.614 µM. Further, the IC50 in experiment [8] is over 100000 nM; in experiment [9], 145 nM. This compound came in with a Mole fraction in experiment [5] of 0.00012.
Compound `Cc1c(C(=O)C(N)=O)c2c(OCC(=O)O)cccc2n1Cc1ccccc1-c1ccccc1` registered a KB in [1] of 0.068 µM. In [2], this compound displayed an ED50 of over 10000 nM. The IC50 stood at 3 nM in experiment [10], 364 nM in experiment [4], 97 nM in [11] and 6 nM in experiment [9]. For the same compound, the Mole fraction in experiment [5] was found to be 5e-06; in experiment [6], 7.5e-07.
Consider `CCc1c(C(=O)C(N)=O)c2c(OCC(=O)O)cccc2n1Cc1cccc(Cl)c1`, for which the IC50 in experiment [12] stood at 3 nM; in experiment [10] it was 25 nM; in experiment [13], 390 nM; in experiment [9], 7 nM. The KB in experiment [1] was 0.11 µM. In experiment [2], the ED50 came out at 5000 nM. Besides, the Mole fraction worked out at 5.8e-06 in [5] and 6.3e-06 in [6].
Regarding `CCCCCCCCn1c(C)c(C(=O)C(N)=O)c2c(OCC(=O)O)cccc21`, the values for the IC50 in experiment [14], in [10] and in experiment [9] were 780 nM, 18 nM and 8 nM, respectively. Besides, the KB in [1] turned out to be 0.061 µM. Besides, the ED50 in [2] was over 30000 nM. Further, the Mole fraction in [5] stood at 6.5e-06; in experiment [6], 4.5e-06.
